Test results reported in publication PMC9136973 (ACS Central Science, 2022).
Converted amounts (≈) assume the structure as drawn.

Tests used:
MOLT-4 cells = test: Xenotransplantation in zebrafish embryos; type: in vivo; details: 500 nM, 48 h
In short: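 Wild-type TE zebrafish embryos at 32 hpf each received ~1 nL (~200) CFDA SE-labeled MOLT-4 cells into the perivitelline space, then 1 h at 28 °C. Well-engrafted embryos were treated with test compound (500 nM) or DMSO for 48 h at 35 °C, with development monitored. Embryos were dissociated through a 40 μm strainer and labeled cells quantified by flow cytometry. Fold change was taken against the DMSO-group mean.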

Hsp70, Hsp40, and Hsp27 = test: Immunoblot of heat shock response proteins in K562 cells; type: cell-based, human; details: 48 h, cytotoxic concentration
[1] = Aqueous thermodynamic solubility; type: physicochemical; details: phosphate-buffered saline, pH 7.4
[2] = molecular target: recombinant Hsp90α CTD protein (Homo sapiens, UniProt P07900); test: Cell-free thermal shift assay; type: binding; details: 100 µM
In short: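 Recombinant human Hsp90α CTD (residues 563–732, 5 μM) was mixed with test compound in 1× PBS, pH 7.5, and incubated for 2 h. SYPRO orange (6×) was added and samples were heated with increasing temperature up to 95 °C. Tm was compared with the DMSO vehicle control.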

Sequence of recombinant Hsp90α CTD protein (P07900 563-732): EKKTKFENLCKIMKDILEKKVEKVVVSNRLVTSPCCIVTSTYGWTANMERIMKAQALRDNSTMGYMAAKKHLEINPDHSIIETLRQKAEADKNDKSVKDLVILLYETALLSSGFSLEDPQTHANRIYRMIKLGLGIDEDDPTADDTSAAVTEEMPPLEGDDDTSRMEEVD

CCNC(=O)c1noc(-c2cc(C(C)C)c(O)cc2O)c1-c1ccc(CN2CCOCC2)cc1 [AUY922]
toxicity on the development of xenotransplanted embryos (MOLT-4 cells): No toxicity
number of transplanted MOLT4 cells vs DMSO-treated group (MOLT-4 cells; flow cytometry): significantly reduced
induction of heat shock response (expression of Hsp70, Hsp40, Hsp27) (Hsp70, Hsp40, and Hsp27): led to HSR induction

Cc1nccn1CC1CCc2c(c3ccccc3n2C)C1=O (centres unmarked) [Ondansetron]
solubility thermodynamic [1]: 95 µM (≈ 27.9 µg/mL)

CO[C@H]1[C@H](OC(=O)c2ccc(C)[nH]2)[C@H](O)[C@@H](Oc2ccc3c(O)c(NC(=O)c4c[nH]c(C(=O)Nc5c(O)c6ccc(O[C@H]7OC(C)(C)[C@@H](OC)[C@H](OC(=O)c8ccc(C)[nH]8)[C@@H]7O)c(C)c6oc5=O)c4C)c(=O)oc3c2C)OC1(C)C [coumermycin A1]
effect on thermal stability of Hsp90α CTD protein [2]: stabilized
